Publication PMC13170702 (Nuclear medicine and biology, 2025)

Columns and labels:
[1] = i.v., low molar activity tracer, PET-CT; cited from earlier work
[2] = organ radiation dose estimates, both OLINDA software versions; type: in vivo, human
Method in brief: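 Per-participant organ doses from OLINDA 1.1 (ICRP-60) and 2.0 (ICRP-103) were pooled by sex as mean ± SD (n = 4 per sex), in mGy/MBq; effective dose in mSv/MBq. Males and females were compared at p < 0.05. Kidney dose per MBq was related to injected activity and benchmarked against FDA 21CFR361 single-study limits (30 mSv whole body; 50 mGy other organs).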

[3] = range of sex means from both software versions

For `COC(=O)[C@@H](N)CC(=O)Nc1ccc2c(c1)Cc1cc([18F])ccc1-2` [[^18F]RP-115, methyl N^4-(7-[^18F]fluoro-9H-fluoren-2-yl)asparaginate], the “CNS activity uptake (SUV)” value [1] is given as greater than 1, the “kidney dose per injected activity used for the limit” value ([2]; 0.237 mGy/MBq × 211 MBq = 50 mGy) is given as 0.237 mGy/MBq and the “renal estimated radiation dose” value ([2]; Males 1–2 and Female 2, 289–355 MBq given) is given as greater than 50 mSv. The “ratio of estimated kidney dose to radioactivity given” value ([2]; Males 1–2 and Female 4) was greater than 0.21 mGy/MBq, the critical organ ([2]; highest mean absorbed dose, primary route of elimination) was “kidneys” and the “estimated absorbed doses, remaining organs and tissues and Effective dose” value ([2]; organs other than kidneys, liver, small intestine) was less than 0.035 mGy/MBq. It also gave a kidneys mean absorbed estimated radiation dose [2, 3] of 0.142 to 0.214 mGy/MBq and a liver mean absorbed dose [2, 3] of 0.0392 to 0.0449 mGy/MBq.
